Assays:
Assay type in all cases: ADME, organism-based
Pancreas [1] = assay: Biodistribution in pancreas of PSMA expressing human PC3 PIP and PSMA deficient human PC3 flu cells xenografted SCID mouse at 2 uCi, iv after 5 hrs; details: in vivo
[2] = Ratio of drug level in tumor to kidney of human PSMA expressing PC3 PIP and PSMA deficient human PC3 flu cells xenografted SCID mouse at 2 uCi, iv after 5 hrs; details: in vivo
Method in brief: (§1)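 Male SCID mice carried subcutaneous PSMA+ PC-3 PIP (left shoulder) and PC-3 flu (right shoulder) xenografts, 1-5 × 10^6 cells in HBSS, and were used at 3-5 mm tumor diameter. Tail-vein injection of 2 µCi radioligand; four mice per time point, killed by cervical dislocation. %ID/g from a standard dilution of the dose, decay-corrected, mean ± SD; PIP tumor:organ ratios.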

Pancreas [3] = assay: Biodistribution in pancreas of PSMA expressing human PC3 PIP and PSMA deficient human PC3 flu cells xenografted SCID mouse at 2 uCi, iv after 2 hrs; details: in vivo
Lung [4] = assay: Biodistribution in lung of PSMA expressing human PC3 PIP and PSMA deficient human PC3 flu cells xenografted SCID mouse at 2 uCi, iv after 5 hrs; details: in vivo
[5] = Biodistribution in PC3 flu tumor of PSMA expressing human PC3 PIP and PSMA deficient human PC3 flu cells xenografted SCID mouse at 2 uCi, iv after 60 mins; details: in vivo, 1 h; method in brief: as §1
[6] = Ratio of drug level in tumor to kidney of human PSMA expressing PC3 PIP and PSMA deficient human PC3 flu cells xenografted SCID mouse at 2 uCi, iv after 2 hrs; details: in vivo; method in brief: as §1
Liver = assay: Biodistribution in liver of PSMA expressing human PC3 PIP and PSMA deficient human PC3 flu cells xenografted SCID mouse at 2 uCi, iv after 60 mins; details: in vivo, 1 h
[7] = Biodistribution in large intestine of PSMA expressing human PC3 PIP and PSMA deficient human PC3 flu cells xenografted SCID mouse at 2 uCi, iv after 2 hrs; details: in vivo; method in brief: as §1
Heart [8] = assay: Biodistribution in heart of PSMA expressing human PC3 PIP and PSMA deficient human PC3 flu cells xenografted SCID mouse at 2 uCi, iv after 30 mins; details: in vivo, 0.5 h
Muscle tissue [9] = assay: Biodistribution in muscle of PSMA expressing human PC3 PIP and PSMA deficient human PC3 flu cells xenografted SCID mouse at 2 uCi, iv after 30 mins; details: in vivo, 0.5 h
[10] = Ratio of drug level in tumor to pancreas of human PSMA expressing PC3 PIP and PSMA deficient human PC3 flu cells xenografted SCID mouse at 2 uCi, iv after 60 mins; details: in vivo, 1 h
Method in brief: (§2)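 Male SCID mice carried subcutaneous xenografts: PSMA+ PC-3 PIP behind the left shoulder and PSMA− PC-3 flu behind the right, 1–5 × 10^6 cells in HBSS. Mice were used at 3–5 mm tumor diameter. 2 μCi was given by tail vein, and 4 mice per time point were killed by cervical dislocation. %ID/g came from a standard dilution of the dose, decay-corrected. Ratio is PIP tumor %ID/g to organ %ID/g.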

[11] = Biodistribution in small intestine of PSMA expressing human PC3 PIP and PSMA deficient human PC3 flu cells xenografted SCID mouse at 2 uCi, iv after 60 mins; details: in vivo, 1 h; method in brief: as §1
[12] = Ratio of drug level in tumor to stomach of human PSMA expressing PC3 PIP and PSMA deficient human PC3 flu cells xenografted SCID mouse at 2 uCi, iv after 5 hrs; details: in vivo; method in brief: as §2
[13] = Biodistribution in PC3 flu tumor of PSMA expressing human PC3 PIP and PSMA deficient human PC3 flu cells xenografted SCID mouse at 2 uCi, iv after 30 mins; details: in vivo, 0.5 h; method in brief: as §1
Stomach = assay: Biodistribution in stomach of PSMA expressing human PC3 PIP and PSMA deficient human PC3 flu cells xenografted SCID mouse at 2 uCi, iv after 5 hrs; details: in vivo
Pancreas [14] = assay: Biodistribution in pancreas of PSMA expressing human PC3 PIP and PSMA deficient human PC3 flu cells xenografted SCID mouse at 2 uCi, iv after 60 mins; details: in vivo, 1 h
[15] = Biodistribution in small intestine of PSMA expressing human PC3 PIP and PSMA deficient human PC3 flu cells xenografted SCID mouse at 2 uCi, iv after 2 hrs; details: in vivo; method in brief: as §1
[16] = Ratio of drug level in tumor to bladder of human PSMA expressing PC3 PIP and PSMA deficient human PC3 flu cells xenografted SCID mouse at 2 uCi, iv after 2 hrs; details: in vivo; method in brief: as §1
[17] = Ratio of drug level in tumor to muscle of human PSMA expressing PC3 PIP and PSMA deficient human PC3 flu cells xenografted SCID mouse at 2 uCi, iv after 5 hrs; details: in vivo; method in brief: as §1
Lung [18] = assay: Biodistribution in lung of PSMA expressing human PC3 PIP and PSMA deficient human PC3 flu cells xenografted SCID mouse at 2 uCi, iv after 60 mins; details: in vivo, 1 h
[19] = Ratio of drug level in tumor to blood of human PSMA expressing PC3 PIP and PSMA deficient human PC3 flu cells xenografted SCID mouse at 2 uCi, iv after 2 hrs
Method in brief: (§3)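 Male SCID mice carried subcutaneous xenografts of PSMA+ PC-3 PIP cells behind the left shoulder and PSMA− PC-3 flu cells behind the right (1–5 × 10^6 cells in HBSS), used at a tumour diameter of 3–5 mm. Each mouse received 2 μCi of radioiodinated tracer via the tail vein. Tissues were harvested at each time point for %ID/g against a standard dilution of the dose, decay-corrected. Ratios are PIP tumour:organ.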

[20] = Ratio of drug level in tumor to lung of human PSMA expressing PC3 PIP and PSMA deficient human PC3 flu cells xenografted SCID mouse at 2 uCi, iv after 60 mins; details: in vivo, 1 h; method in brief: as §1
[21] = Ratio of drug level in tumor to blood of human PSMA expressing PC3 PIP and PSMA deficient human PC3 flu cells xenografted SCID mouse at 2 uCi, iv after 5 hrs; method in brief: as §3
Heart [22] = assay: Biodistribution in heart of PSMA expressing human PC3 PIP and PSMA deficient human PC3 flu cells xenografted SCID mouse at 2 uCi, iv after 5 hrs; details: in vivo
[23] = Ratio of drug level in tumor to spleen of human PSMA expressing PC3 PIP and PSMA deficient human PC3 flu cells xenografted SCID mouse at 2 uCi, iv after 5 hrs; details: in vivo; method in brief: as §2
[24] = Ratio of drug level in tumor to lung of human PSMA expressing PC3 PIP and PSMA deficient human PC3 flu cells xenografted SCID mouse at 2 uCi, iv after 5 hrs; details: in vivo; method in brief: as §1
Spleen = assay: Biodistribution in spleen of PSMA expressing human PC3 PIP and PSMA deficient human PC3 flu cells xenografted SCID mouse at 2 uCi, iv after 30 mins; details: in vivo, 0.5 h
Muscle tissue [25] = assay: Biodistribution in muscle of PSMA expressing human PC3 PIP and PSMA deficient human PC3 flu cells xenografted SCID mouse at 2 uCi, iv after 2 hrs; details: in vivo
[26] = Biodistribution in PC3 PIP tumor of PSMA expressing human PC3 PIP and PSMA deficient human PC3 flu cells xenografted SCID mouse at 2 uCi, iv after 5 hrs; details: in vivo

What does the source list for `O=C(O)CC[C@H](NC(=O)N[C@@H](CCCCNC(=O)c1ccc([18F])cc1)C(=O)O)C(=O)O`?
Drug uptake (Pancreas [1]): 0.05 % ID/g; Ratio [2]: 0.3; Drug uptake (Pancreas [3]): 0.15 % ID/g; Drug uptake (Lung [4]): 0.1 % ID/g; Drug uptake [5]: 0.3 % ID/g; Ratio [6]: 0.1; Drug uptake (Liver): 5.8 % ID/g; Drug uptake [7]: 0.2 % ID/g; Drug uptake (Heart [8]): 0.8 % ID/g; Drug uptake (Muscle tissue [9]): 2.4 % ID/g; Ratio [10]: 21; Drug uptake [11]: 0.6 % ID/g; Ratio [12]: 88; Drug uptake [13]: 0.8 % ID/g; Drug uptake (Stomach): 0.04 % ID/g; Drug uptake (Pancreas [14]): 0.3 % ID/g; Drug uptake [15]: 0.3 % ID/g; Ratio [16]: 0.3; Ratio [17]: 35; Drug uptake (Lung [18]): 0.5 % ID/g; Kp at 2 h [19]: 9; Ratio [20]: 13; Kp at 5 h [21]: 117; Drug uptake (Heart [22]): 0.03 % ID/g; Ratio [23]: 3.5; Ratio [24]: 35; Drug uptake (Spleen): 12.7 % ID/g; Drug uptake (Muscle tissue [25]): 0.2 % ID/g; Drug uptake [26]: 3.5 % ID/g

— ChEMBL document CHEMBL1151761, “Radiohalogenated prostate-specific membrane antigen (PSMA)-based ureas as imaging agents for prostate cancer” (J Med Chem, 2008)
